From ChEMBL document CHEMBL1148788 (J Med Chem, 2007)
“And” between values parts separate entries of the source, which are not always exact repeats. Identical values can stand only once. The source made the active and inactive calls. The calls are words filed in the database; no cut-off is given here.

Assays:
[1] = target: T1, Neuronal acetylcholine receptor subunit alpha-7 (Homo sapiens, UniProt P36544); assay: Antagonist activity at human alpha-7 nAChR in tsA201 cells coexpressed with Ric3 by FMP assay; assay type: functional, cell-based
Target sequence in this assay (P36544 whole entry): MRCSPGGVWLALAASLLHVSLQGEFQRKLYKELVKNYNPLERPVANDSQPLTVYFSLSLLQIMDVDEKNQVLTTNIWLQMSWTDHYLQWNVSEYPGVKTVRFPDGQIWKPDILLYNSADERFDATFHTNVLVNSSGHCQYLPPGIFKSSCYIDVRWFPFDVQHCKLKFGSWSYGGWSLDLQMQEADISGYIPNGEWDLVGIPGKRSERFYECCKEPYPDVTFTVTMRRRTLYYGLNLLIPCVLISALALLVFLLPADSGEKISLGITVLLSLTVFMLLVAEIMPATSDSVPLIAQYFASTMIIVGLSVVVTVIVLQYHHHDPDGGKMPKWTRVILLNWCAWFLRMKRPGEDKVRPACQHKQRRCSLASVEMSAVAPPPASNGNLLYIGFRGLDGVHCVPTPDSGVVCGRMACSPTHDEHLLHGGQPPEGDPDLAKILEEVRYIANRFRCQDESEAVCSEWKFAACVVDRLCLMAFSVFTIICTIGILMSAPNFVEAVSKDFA

[2] = target: T2, 5-hydroxytryptamine receptor 3A (Homo sapiens, UniProt P46098); assay: Displacement of [3H]GR65630 from human 5HT3A receptor in HEK293 cells; assay type: cell-based
T2 sequence (P46098 whole entry): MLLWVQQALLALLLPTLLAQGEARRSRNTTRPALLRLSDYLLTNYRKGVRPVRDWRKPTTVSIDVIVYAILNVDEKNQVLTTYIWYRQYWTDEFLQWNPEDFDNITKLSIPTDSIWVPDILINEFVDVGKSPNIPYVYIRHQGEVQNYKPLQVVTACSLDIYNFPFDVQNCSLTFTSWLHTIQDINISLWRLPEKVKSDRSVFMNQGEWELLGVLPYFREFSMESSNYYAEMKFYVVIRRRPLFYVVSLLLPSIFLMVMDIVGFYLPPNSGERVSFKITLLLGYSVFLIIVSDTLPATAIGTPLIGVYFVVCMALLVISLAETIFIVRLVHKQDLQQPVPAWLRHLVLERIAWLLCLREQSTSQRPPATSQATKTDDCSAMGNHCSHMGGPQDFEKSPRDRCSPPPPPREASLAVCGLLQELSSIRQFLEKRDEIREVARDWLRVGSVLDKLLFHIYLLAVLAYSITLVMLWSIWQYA

[3] = Antagonist activity at human alpha7nAChR Y93A mutant co-expressed with human Ric3 in tsA201 cells by FMP assay; assay type: functional, cell-based
[4] = Displacement of [3H]methyllycaconitine from chimeric alpha7nAChR Y195A mutant/5HT3A receptor in tsA201 cells; assay type: cell-based, Homo sapiens
How it was run: (§1)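 tsA-201 cells transiently transfected with 4 µg WT or mutant α7/5-HT3A chimera and assayed 2 days later. Membranes washed twice at 50000g in 50 mM Tris-HCl pH 7.2. Incubated with 0.5 nM [3H]MLA and compound for 2.5 h at room temperature with shaking; nonspecific binding with 5 mM (S)-nicotine. PEI-soaked GF/C filtration, scintillation counting. Ki derived; duplicate, 3–7 experiments.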

[5] = target: T1, Neuronal acetylcholine receptor subunit alpha-7; assay: Displacement of [3H]methyllycaconitine from alpha7 nAChR in tsA201 cells co-expressed with Ric3; assay type: cell-based
Target sequence in this assay (P36544 whole entry): as the sequence (P36544 whole entry) above

[6] = target: T1, Neuronal acetylcholine receptor subunit alpha-7; assay: Displacement of [3H]methyllycaconitine from chimeric alpha7nAChR/5HT3A in tsA201 cells; assay type: cell-based
Target sequence in this assay (P36544 23-502 limits assumed): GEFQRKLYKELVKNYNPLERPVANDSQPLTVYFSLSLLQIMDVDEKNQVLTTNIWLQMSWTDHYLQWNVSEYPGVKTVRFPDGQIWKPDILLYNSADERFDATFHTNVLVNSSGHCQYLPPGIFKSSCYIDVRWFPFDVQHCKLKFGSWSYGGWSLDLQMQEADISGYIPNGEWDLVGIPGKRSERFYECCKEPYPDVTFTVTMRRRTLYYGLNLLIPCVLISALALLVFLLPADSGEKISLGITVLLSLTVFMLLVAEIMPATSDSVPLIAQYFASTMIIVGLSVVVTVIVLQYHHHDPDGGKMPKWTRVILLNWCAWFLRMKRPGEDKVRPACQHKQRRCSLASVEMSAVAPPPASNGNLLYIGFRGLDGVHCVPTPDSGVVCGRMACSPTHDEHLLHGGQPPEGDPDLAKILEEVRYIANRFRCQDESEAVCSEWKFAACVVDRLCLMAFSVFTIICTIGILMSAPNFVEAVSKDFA

tsA201 [7] = assay: Displacement of [3H]methyllycaconitine from chimeric alpha-7nAChR W149Y mutant/5HT3A receptor W149Y mutant in tsA201 cells; assay type: cell-based; conditions: Homo sapiens; how it was run: as §1
[8] = Displacement of [3H]methyllycaconitine from chimeric alpha7nAChR K145A mutant/5HT3A receptor in tsA201 cells; assay type: cell-based, Homo sapiens; how it was run: as §1
[9] = target: T1, Neuronal acetylcholine receptor subunit alpha-7; assay: Displacement of [3H]methyllycaconitine from human alpha-7 in tsA201 cells coexpressed with 5HT3A receptor; assay type: cell-based
Target sequence in this assay (P36544 whole entry): as the sequence (P36544 whole entry) above

[10] = target: T1, Neuronal acetylcholine receptor subunit alpha-7
Target sequence in this assay (P36544 whole entry): as above

[11] = Displacement of [3H]methyllycaconitine from chimeric alpha-7nAChR S150A mutant/5HT3A receptor in tsA201 cells; assay type: cell-based, Homo sapiens; how it was run: as §1
cells = assay type: functional, cell-based; conditions: Homo sapiens, HEK293
[12] = Displacement of [3H]methyllycaconitine from chimeric alpha-7nAChR N107A mutant/5HT3A receptor in tsA201 cells; assay type: cell-based, Homo sapiens; how it was run: as §1
[13] = target: T3, Glycine receptor subunit alpha-1 (Homo sapiens, UniProt P23415); assay: Antagonist activity at human glycine alpha-1 receptor in HEK293 cells by FMP assay; assay type: functional, cell-based
T3 sequence (P23415 whole entry): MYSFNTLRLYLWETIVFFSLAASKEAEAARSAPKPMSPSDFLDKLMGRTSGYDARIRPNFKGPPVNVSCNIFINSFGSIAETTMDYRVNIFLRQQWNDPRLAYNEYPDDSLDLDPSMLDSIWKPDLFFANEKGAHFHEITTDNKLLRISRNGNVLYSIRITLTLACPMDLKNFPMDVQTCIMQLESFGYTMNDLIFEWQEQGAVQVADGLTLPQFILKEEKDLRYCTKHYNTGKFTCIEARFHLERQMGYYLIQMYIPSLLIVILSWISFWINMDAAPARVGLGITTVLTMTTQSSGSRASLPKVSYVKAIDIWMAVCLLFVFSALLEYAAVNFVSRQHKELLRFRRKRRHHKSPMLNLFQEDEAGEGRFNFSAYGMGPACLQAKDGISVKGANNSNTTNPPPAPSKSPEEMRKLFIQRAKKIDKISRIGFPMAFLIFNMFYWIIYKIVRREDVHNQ

tsA201 [14] = assay: Displacement of [3H]methyllycaconitine from chimeric alpha-7nAChR Y93A mutant/5HT3A receptor in tsA201 cells; assay type: cell-based; conditions: Homo sapiens; how it was run: as §1
tsA201 [15] = assay: Displacement of [3H]methyllycaconitine from chimeric alpha-7nAChR W55A/Y195A mutant /5HT3A receptor in tsA201 cells; assay type: cell-based; conditions: Homo sapiens; how it was run: as §1
[16] = Displacement of [3H]methyllycaconitine from chimeric alpha-7nAChR K145R mutant /5HT3A receptor in tsA201 cells; assay type: cell-based, Homo sapiens; how it was run: as §1
[17] = Displacement of [3H]methyllycaconitine from chimeric alpha-7nAChR D197A mutant/5HT3A receptor in tsA201 cells; assay type: cell-based, Homo sapiens; how it was run: as §1
[18] = target: Neuronal acetylcholine receptor; alpha4/beta2 (Rattus norvegicus, UniProt P09483+P12390); assay: Displacement of [3H]epibatidine from rat recombinant alpha-4-beta-2 nAChR in HEK293 cell line; assay type: cell-based
[19] = Displacement of [3H]methyllycaconitine from chimeric alpha-7nAChR Y195F mutant/5HT3A receptor in tsA201 cells; assay type: cell-based, Homo sapiens; how it was run: as §1
[20] = Displacement of [3H]methyllycaconitine from chimeric alpha7nAChR R79A mutant/5HT3A receptor R79A mutant in tsA201 cells; assay type: cell-based, Homo sapiens; how it was run: as §1
[21] = Antagonist activity at human alpha7 nAChR W149Y mutant co-expressed with human Ric3 in tsA201 cells by FMP assay; assay type: functional, cell-based
[22] = target: T2, 5-hydroxytryptamine receptor 3A; assay: Antagonist activity at human 5HT3A receptor expressed in HEK293 cells by FMP assay; assay type: functional, cell-based; conditions: read-out: IC50
[23] = Antagonist activity at human alpha-7 nAChR Y195A mutant coexpressed with human Ric3 in tsA201 cells by FMP assay; assay type: functional, cell-based
[24] = target: Neuronal acetylcholine receptor; alpha4/beta4 (Rattus norvegicus, UniProt P09483+P12392); assay: Displacement of [3H]epibatidine from recombinant rat alpha-4-beta-4 nAChr in HEK293 cell line; assay type: cell-based
[25] = Displacement of [3H]methyllycaconitine from chimeric alpha-7nAChR S148A mutant /5HT3A receptor in tsA201 cells; assay type: cell-based, Homo sapiens; how it was run: as §1
[26] = Displacement of [3H]methyllycaconitine from chimeric alpha-7nAChR W55A mutant /5HT3A receptor in tsA201 cells; assay type: cell-based, Homo sapiens; how it was run: as §1
tsA201 [27] = assay: Displacement of [3H]methyllycaconitine from chimeric alpha-7nAChR W149A mutant/5HT3A receptor in tsA201 cells; assay type: cell-based; conditions: Homo sapiens; how it was run: as §1
[28] = Displacement of [3H]methyllycaconitine from chimeric alpha7nAChR W55Y mutant/5HT3A receptor in tsA201 cells; assay type: cell-based, Homo sapiens; how it was run: as §1
[29] = Displacement of [3H]methyllycaconitine from chimeric alpha-7nAChR Y168A mutant/5HT3A receptor in tsA201 cells; assay type: cell-based, Homo sapiens; how it was run: as §1
[30] = Antagonist activity at human alpha-7 nAChR Y188A mutant coexpressed with human Ric3 in tsA201 cells by FMP assay; assay type: functional, cell-based
[31] = target: T4, Neuronal acetylcholine receptor; alpha3/beta4 (Rattus norvegicus, UniProt P04757+P12392); assay: Displacement of [3H]epibatidine from recombinant rat alpha-3-beta-4 nAChr in HEK293 cell line; assay type: cell-based
tsA201 [32] = assay: Displacement of [3H]methyllycaconitine from chimeric alpha-7nAChR Y188A mutant/5-HT3A receptor in tsA201 cells; assay type: cell-based; conditions: Homo sapiens; how it was run: as §1
[33] = target: T4, Neuronal acetylcholine receptor; alpha3/beta4; assay: Antagonist activity at rat alpha3beta4 nAChR expressed in HEK293 cells by FMP assay; assay type: functional, cell-based, Homo sapiens; conditions: read-out: IC50

Neuronal acetylcholine receptor; alpha4/beta2, sequence (P09483 whole entry): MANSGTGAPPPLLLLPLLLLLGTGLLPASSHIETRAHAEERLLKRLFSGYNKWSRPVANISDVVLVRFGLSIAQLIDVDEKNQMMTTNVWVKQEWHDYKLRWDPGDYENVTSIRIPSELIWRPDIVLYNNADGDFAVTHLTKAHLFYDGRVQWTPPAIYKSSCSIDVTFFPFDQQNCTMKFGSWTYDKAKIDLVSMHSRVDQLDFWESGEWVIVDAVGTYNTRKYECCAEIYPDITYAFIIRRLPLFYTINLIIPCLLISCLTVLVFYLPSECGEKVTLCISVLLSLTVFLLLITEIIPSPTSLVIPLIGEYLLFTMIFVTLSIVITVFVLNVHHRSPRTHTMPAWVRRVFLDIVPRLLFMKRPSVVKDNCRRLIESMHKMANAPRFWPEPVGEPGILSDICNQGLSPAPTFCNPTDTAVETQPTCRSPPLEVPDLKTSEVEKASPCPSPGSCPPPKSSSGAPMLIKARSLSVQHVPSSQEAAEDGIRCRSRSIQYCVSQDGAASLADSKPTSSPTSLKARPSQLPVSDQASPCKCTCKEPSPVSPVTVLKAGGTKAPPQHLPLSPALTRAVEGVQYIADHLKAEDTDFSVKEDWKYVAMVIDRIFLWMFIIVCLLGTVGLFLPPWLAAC
Neuronal acetylcholine receptor; alpha4/beta2, sequence (P12390 whole entry): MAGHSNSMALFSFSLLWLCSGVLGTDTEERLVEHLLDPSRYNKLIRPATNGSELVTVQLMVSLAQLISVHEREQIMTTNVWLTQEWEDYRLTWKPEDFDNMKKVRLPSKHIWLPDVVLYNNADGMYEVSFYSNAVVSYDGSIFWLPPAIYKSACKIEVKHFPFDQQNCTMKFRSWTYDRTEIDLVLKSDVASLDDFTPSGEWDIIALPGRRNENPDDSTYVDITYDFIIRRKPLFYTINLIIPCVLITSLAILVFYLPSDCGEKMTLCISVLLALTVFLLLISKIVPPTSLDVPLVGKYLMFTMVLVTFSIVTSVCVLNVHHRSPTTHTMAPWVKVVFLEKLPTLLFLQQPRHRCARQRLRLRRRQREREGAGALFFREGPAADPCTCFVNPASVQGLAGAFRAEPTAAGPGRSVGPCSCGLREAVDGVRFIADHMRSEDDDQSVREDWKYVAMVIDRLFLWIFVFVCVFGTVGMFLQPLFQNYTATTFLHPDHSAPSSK
Neuronal acetylcholine receptor; alpha4/beta4, sequence (P09483 whole entry): as the sequence (P09483 whole entry) above
Neuronal acetylcholine receptor; alpha4/beta4, sequence (P12392 whole entry): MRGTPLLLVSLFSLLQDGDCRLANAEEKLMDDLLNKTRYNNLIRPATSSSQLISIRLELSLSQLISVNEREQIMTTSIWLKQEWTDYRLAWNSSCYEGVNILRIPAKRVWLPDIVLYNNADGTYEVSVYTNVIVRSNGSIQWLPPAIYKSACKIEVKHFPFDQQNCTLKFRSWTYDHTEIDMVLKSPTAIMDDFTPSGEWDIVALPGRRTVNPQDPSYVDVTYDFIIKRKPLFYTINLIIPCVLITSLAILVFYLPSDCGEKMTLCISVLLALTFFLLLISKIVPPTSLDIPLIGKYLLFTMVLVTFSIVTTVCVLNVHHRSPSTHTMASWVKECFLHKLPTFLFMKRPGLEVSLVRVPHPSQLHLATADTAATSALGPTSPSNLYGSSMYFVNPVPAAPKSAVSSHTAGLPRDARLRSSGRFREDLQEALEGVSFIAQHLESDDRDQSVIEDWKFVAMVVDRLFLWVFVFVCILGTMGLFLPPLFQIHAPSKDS
T4 sequence (P04757 whole entry): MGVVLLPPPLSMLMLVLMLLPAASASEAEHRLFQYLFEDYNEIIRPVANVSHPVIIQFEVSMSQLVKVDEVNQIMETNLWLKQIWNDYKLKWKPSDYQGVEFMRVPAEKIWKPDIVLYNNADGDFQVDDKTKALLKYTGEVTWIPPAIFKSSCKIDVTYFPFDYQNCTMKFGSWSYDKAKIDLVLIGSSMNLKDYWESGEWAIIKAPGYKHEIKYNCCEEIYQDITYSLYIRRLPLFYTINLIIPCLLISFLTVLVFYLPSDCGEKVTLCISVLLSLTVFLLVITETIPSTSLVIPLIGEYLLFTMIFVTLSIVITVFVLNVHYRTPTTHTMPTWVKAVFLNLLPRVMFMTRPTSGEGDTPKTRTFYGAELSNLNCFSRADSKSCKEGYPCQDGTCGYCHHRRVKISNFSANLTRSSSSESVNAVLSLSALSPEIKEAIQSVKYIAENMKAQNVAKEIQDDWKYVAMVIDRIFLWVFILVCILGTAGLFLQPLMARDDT
T4 sequence (P12392 whole entry): as the sequence (P12392 whole entry) above

C[N+]12CC[C@@H]3[C@@H]4[C@@H]5[C@@H](OCC=C(C1)[C@@H]5C[C@@H]32)N1c2ccccc2[C@@]23CC[N+]5(C)CC6=CCO[C@H]([C@@H]([C@H]12)[C@H]6C[C@@H]35)N4c1ccccc1.[I-].[I-] (stereo partly drawn)
IC50 ([1]; read-out: IC50): 1500 nM
IC50 ([1]; read-out: pIC50 (converted)): 1480 nM
Ki [2]: 11000 nM
IC50 ([3]; read-out: IC50): 1300 nM
IC50 ([3]; read-out: pIC50 (converted)): 1320 nM
Ki [4]: 2900 nM
pKi [4]: 5.54
Ki ([5]; read-out: Ki): 210 nM
Ki ([5]; read-out: pKi (converted)): 200 nM
Ki [6]: 330 nM
pKi [6]: 6.48
Activity (tsA201 [7]): inactive
Ki [8]: 250 nM
pKi [8]: 6.6
Ki ([9]; read-out: Ki): 300 nM
Ki ([9]; read-out: pKi (converted)): 316 nM
IC50 [10]: 1500 nM and 1510 nM
Ki [11]: 500 nM
pKi [11]: 6.3
IC50 (cells; read-out: IC50): > 100000 nM
IC50 (cells; read-out: pIC50 (converted)): > 100000 nM
Ki [12]: 330 nM
pKi [12]: 6.48
IC50 [13]: > 100000 nM
pIC50 ([13]; hek293): < 4
Activity (tsA201 [14]): inactive
Activity (tsA201 [15]): inactive
Ki [16]: 430 nM
pKi [16]: 6.37
Ki [17]: 550 nM
pKi [17]: 6.26
pKi ([18]; hek293): < 4
Ki ([18]; read-out: Ki): > 100000 nM
Ki [19]: 390 nM
pKi [19]: 6.41
Ki [20]: 660 nM
pKi [20]: 6.18
IC50 ([21]; read-out: IC50): 2700 nM
IC50 ([21]; read-out: pIC50 (converted)): 2690 nM
IC50 [22]: 30000 nM
IC50 ([23]; read-out: IC50): 7100 nM
IC50 ([23]; read-out: pIC50 (converted)): 7080 nM
Ki [24]: > 100000 nM
pKi ([24]; hek293): < 4
Ki [25]: 790 nM
pKi [25]: 6.1
Ki [26]: 850 nM
pKi [26]: 6.07
Activity (tsA201 [27]): inactive
Ki [28]: 300 nM
pKi [28]: 6.53
Ki [29]: 310 nM
pKi [29]: 6.51
IC50 ([30]; read-out: IC50): 2500 nM
IC50 ([30]; read-out: pIC50 (converted)): 2450 nM
Ki [31]: 30000 nM
Activity (tsA201 [32]): inactive
IC50 [33]: 30000 nM
